This is an account of results in ChEMBL document CHEMBL5126583, “Cytotoxicity of cinchona alkaloid organocatalysts against MES-SA and MES-SA/Dx5 multidrug-resistant uterine sarcoma cell lines” (Bioorg Med Chem, 2022).

Activity calls are given as the source filed them. The rule behind the calls is not given here.

The nature of assay [1]: Resistance ratio of IC50 for cytotoxicity against multidrug resistance human MES-SA/Dx5 cells to IC50 for cytotoxicity against human MES-SA cells. In kind it is functional.
A short description of assay [2]: Resistance ratio of IC50 for cytotoxicity against multidrug resistance human MES-SA/Dx5 cells in presence of P-gp inhibitor Tariquidar to IC50 for cytotoxicity against human MES-SA cells in presence of P-gp inhibitor Tariquidar. The class given is functional. The method in brief: (§1)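 Co-culture of fluorescent MES-SA (mCherry) and Dx5 (eGFP, doxorubicin 500 nM pretreated) exposed to serial dilutions plus 0.4 µM tariquidar for 144 h. Per-line fluorescence read-out gave IC50. Resistance ratio = IC50 Dx5 / IC50 MES-SA; significance by two-sided unpaired t-test.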

For assay [3], the system named is MES-SA. Nature of the assay: Cytotoxicity against human MES-SA cells assessed as cell growth inhibition incubated for 144 hrs in presence of P-gp inhibitor Tariquidar by fluorescence microplate reader assay. In kind it is functional, cell-based. In short, it runs like this: as §1
Assay [4] relates to MES-SA. Nature of the assay: Cytotoxicity against human MES-SA cells assessed as cell growth inhibition incubated for 144 hrs by fluorescence microplate reader assay. In kind it is functional, cell-based. In short, it runs like this:
(§2)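 MES-SA (mCherry) and doxorubicin-selected Dx5 (eGFP; pretreated with 500 nM doxorubicin to keep P-gp expression) co-cultured, 1250 cells each per well, settled overnight. Serial dilutions added, 144 h incubation. Viability read by fluorescence (mCherry ex 585/em 610 nm; eGFP ex 485/em 510 nm). IC50 by automated curve evaluation; two-sided unpaired t-test.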

Assay [5] relates to MES-SA/Dx5. Put plainly: Cytotoxicity against multidrug resistance human MES-SA/Dx5 cells assessed as cell growth inhibition incubated for 144 hrs in presence of P-gp inhibitor Tariquidar by fluorescence microplate reader assay. To be noted: MES-SA/Dx5, 144 h. In kind it is functional, cell-based. The method in brief: as §1
Assay [6] concerns MES-SA/Dx5. Nature of the assay: Cytotoxicity against multidrug resistance human MES-SA/Dx5 cells assessed as cell growth inhibition incubated for 144 hrs by fluorescence microplate reader assay. In kind it is functional, cell-based. To be noted: MES-SA/Dx5, 144 h. In short, it runs like this:
as §2

Assay [7] concerns MES-SA/Dx5. Nature of the assay: Inhibition of P-gp in multidrug resistance human MES-SA/Dx5 cells assessed as inhibition of calcein-AM efflux at 20 uM incubated for 15 mins by calcein-AM staining based flow cytometry analysis.
In assay [8] the test system is MES-SA/Dx5. Put plainly: Cytotoxicity against multidrug resistance human MES-SA/Dx5 cells assessed as reduction on calcein accumulation by measuring cell distribution at 20 uM incubated for 15 mins by calcein-AM staining based flow cytometry analysis. The class given is functional. On the set-up: scale not given: the % may be the effect or the level left. To be noted: 0.25 h. The method in brief:
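Non-fluorescent Dx5 cells, 250 000 per tube, washed in serum-free DMEM, preincubated 5 min at 37 °C with compound at 20 µM. Calcein-AM then added (250 nM final) for 10 min more. Stopped with ice-cold PBS and kept on ice. Calcein fluorescence measured by flow cytometry, TO-PRO-3 live/dead gating. Controls: 20 µM verapamil, medium only.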

In assay [9] the test system is MES-SA/Dx5. Nature of the assay: Cytotoxicity against multidrug resistance human MES-SA/Dx5 cells assessed as inhibition of calcein-AM efflux at 20 uM incubated for 15 mins in presence of metal chelator EDTA by calcein-AM staining based flow cytometry analysis. The class given is functional, cell-based. In short, it runs like this:
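Calcein accumulation in non-fluorescent Dx5 cells, 250 000 per tube, with every step from preincubation to measurement in PBS containing 1 µM EDTA. Cells preincubated 5 min with 20 µM compound, then 250 nM calcein-AM for 10 min at 37 °C. Read by flow cytometry with TO-PRO-3 live/dead stain. Controls: verapamil 20 µM, no inhibitor.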

The term IC50 denotes the concentration that gives 50% inhibition. Turning to `CC[C@H]1CN2CC[C@H]1C[C@H]2[C@@H](NC(=S)Nc1cc(C(F)(F)F)cc(C(F)(F)F)c1)c1ccnc2ccc(OC)cc12`, the “Ratio IC50” value in [1] came out at 1.2; in [2], 0.8. Also, the IC50 was 1 µM with MES-SA [3], 1.3 µM in the assay on MES-SA [4], 0.9 µM in the assay on MES-SA/Dx5 [5] and 1.5 µM in the assay with MES-SA/Dx5 [6].
`C#C[C@H]1CN2CC[C@H]1C[C@H]2[C@@H](N)c1ccnc2ccc(OC)cc12`: the “Ratio IC50” value was found to be 5.6 in assay [1] and 4.9 in assay [2]. Further, the IC50 worked out at 30 µM in the assay with MES-SA [3], 29 µM in the assay with MES-SA [4], 146 µM in the assay on MES-SA/Dx5 [5] and 161 µM in the assay on MES-SA/Dx5 [6].
Turning to `C=C[C@H]1CN2CC[C@H]1C[C@H]2[C@H](O)c1ccnc2ccc(OC)cc12` [QUININE], the “Ratio IC50” value in [1] was determined as 0.7; in assay [2], 0.5. For the same compound, the outcome with MES-SA/Dx5 [7] was Active. For the same compound, the IC50 was 91 µM in the assay on MES-SA [3], 93 µM in the assay on MES-SA [4], 43 µM in the assay with MES-SA/Dx5 [5] and 67 µM with MES-SA/Dx5 [6].
Regarding `CC[C@H]1CN2CC[C@H]1C[C@H]2[C@@H](N)c1ccnc2ccc(OC)cc12`, the figures for the “Ratio IC50” value in assay [1] and in assay [2] were 1.3 and 0.6, respectively. The IC50 with MES-SA [3] is 82 µM; with MES-SA [4] it was 80 µM; in the assay on MES-SA/Dx5 [5], 48 µM; in the assay on MES-SA/Dx5 [6] it was 105 µM.
Turning to `C=C[C@H]1CN2CC[C@H]1C[C@H]2[C@@H](N)c1ccnc2ccc(OC)cc12`, the “Ratio IC50” value is 2.4 in assay [1] and 1 in assay [2]. Moreover, in the assay on MES-SA/Dx5 [7], the outcome was Active. Besides, the IC50 in the assay with MES-SA [3] stood at 115 µM; in the assay on MES-SA [4], 81 µM; in the assay on MES-SA/Dx5 [5], 121 µM; with MES-SA/Dx5 [6], 197 µM.
Regarding `C#C[C@H]1CN2CC[C@H]1C[C@H]2[C@@H](NC(=S)Nc1cc(C(F)(F)F)cc(C(F)(F)F)c1)c1ccnc2ccc(OC)cc12`, the “Ratio IC50” value in assay [1] is reported as 0.9. In addition, the IC50 in the assay with MES-SA [4] is 4.2 µM; in the assay with MES-SA/Dx5 [6] it was 3.9 µM.
On to `CC[C@H]1CN2CC[C@H]1C[C@H]2[C@@H](Nc1c(NCc2ccccc2)c(=O)c1=O)c1ccnc2ccc(OC)cc12`, for which the figures for the “Ratio IC50” value in assay [1] and in assay [2] were 6.6 and 0.9, respectively. Moreover, the Activity in the assay on MES-SA/Dx5 [8] was 53.1%. In addition, in the assay on MES-SA/Dx5 [9], the result was Active. Besides, the IC50 was determined as 3.9 µM in the assay with MES-SA [3], 3.1 µM in the assay with MES-SA [4], 3.4 µM in the assay with MES-SA/Dx5 [5] and 21 µM in the assay on MES-SA/Dx5 [6].
For the compound `C=C[C@H]1CN2CC[C@H]1C[C@H]2[C@@H](Nc1c(Nc2cc(C(F)(F)F)cc(C(F)(F)F)c2)c(=O)c1=O)c1ccnc2ccc(OC)cc12`, the “Ratio IC50” value in assay [1] was 3; in [2], 0.5. In addition, the outcome with MES-SA/Dx5 [7] was Active. The IC50 with MES-SA [3] came out at 4.9 µM; with MES-SA [4], 4.2 µM; in the assay on MES-SA/Dx5 [5], 2.7 µM; in the assay on MES-SA/Dx5 [6] it was 12 µM.
Regarding `C#C[C@H]1CN2CC[C@H]1C[C@H]2[C@H](O)c1ccnc2ccc(OC)cc12`, the “Ratio IC50” value is reported as 0.8 in [1] and 0.7 in [2]. In addition, the IC50 is 117 µM in the assay with MES-SA [3], 111 µM with MES-SA [4], 79 µM in the assay with MES-SA/Dx5 [5] and 85 µM in the assay on MES-SA/Dx5 [6].
In the case of `Oc1c(CN2CCCCC2)ccc2cccnc12`, in [1], the “Ratio IC50” value was 0.1.
For `CC[C@H]1CN2CC[C@H]1C[C@H]2[C@H](O)c1ccnc2ccc(OC)cc12` [HYDROQUININE], the “Ratio IC50” value in [1] is on record as 1. The IC50 stood at 48 µM in the assay with MES-SA [4] and 47 µM with MES-SA/Dx5 [6].
Turning to `CC[C@H]1CN2CC[C@H]1C[C@H]2[C@@H](Nc1c(Nc2cc(C(F)(F)F)cc(C(F)(F)F)c2)c(=O)c1=O)c1ccnc2ccc(OC)cc12`, the “Ratio IC50” value in assay [1] came out at 2.9; in assay [2], 0.5. Also, the IC50 turned out to be 4.4 µM in the assay with MES-SA [3], 3.6 µM in the assay on MES-SA [4], 2.3 µM in the assay with MES-SA/Dx5 [5] and 11 µM with MES-SA/Dx5 [6].
For `C=C[C@H]1CN2CC[C@H]1C[C@H]2[C@@H](NC(=S)Nc1cc(C(F)(F)F)cc(C(F)(F)F)c1)c1ccnc2ccc(OC)cc12`, in [1], the “Ratio IC50” value was 1.2. Moreover, the outcome in the assay on MES-SA/Dx5 [7] was Active. The results for the IC50 in the assay with MES-SA [4] and in the assay with MES-SA/Dx5 [6] were 2.3 µM and 2.8 µM, respectively.
On to `C#C[C@H]1CN2CC[C@H]1C[C@H]2[C@@H](Nc1c(Nc2cc(C(F)(F)F)cc(C(F)(F)F)c2)c(=O)c1=O)c1ccnc2ccc(OC)cc12`, for which the “Ratio IC50” value in assay [1] amounted to 3.7; in assay [2], 0.4. In addition, the IC50 in the assay on MES-SA [3] is 5.5 µM; in the assay on MES-SA [4] it was 3.9 µM; in the assay with MES-SA/Dx5 [5], 2.3 µM; in the assay on MES-SA/Dx5 [6], 14 µM.
On to `COc1cccc2c1C(=O)c1c(O)c3c(c(O)c1C2=O)C[C@@](O)(C(=O)CO)C[C@@H]3O[C@H]1C[C@H](N)[C@H](O)[C@H](C)O1` [DOXORUBICIN], for which the “Ratio IC50” value in assay [1] was determined as 62.5; in assay [2], 0.8.
As to `CC[C@H]1CN2CC[C@H]1C[C@H]2[C@@H](Nc1c(NCc2ccccc2)c(=S)c1=S)c1ccnc2ccc(OC)cc12`, the “Ratio IC50” value in assay [1] was found to be 1.1; in assay [2] it was 0.9. In addition, in the assay on MES-SA/Dx5 [7], the result was Active. Further, the IC50 in the assay on MES-SA [3] is 56 µM; in the assay with MES-SA [4] it was 57 µM; in the assay on MES-SA/Dx5 [5], 50 µM; in the assay with MES-SA/Dx5 [6], 65 µM.
